According to ChEMBL document CHEMBL3612002, “Identification of A Novel Small-Molecule Binding Site of the Fat Mass and Obesity Associated Protein (FTO)” (J Med Chem, 2015):
Activity calls are given as the source filed them. The rule behind the calls is not given here.

Columns and labels:
[1] = target: T1, Alpha-ketoglutarate-dependent dioxygenase FTO (Homo sapiens, UniProt Q9C0B1); experiment: Inhibition of FTO (unknown origin) (31 to 505 residues) expressed in Escherichia coli BL21 (DE3) cells assessed as reduction in 3-meT substrate demethylation by measuring demethylation ratio at 80 uM incubated for 17 hrs at 16 degC by HPLC method; design: scale not given: the % may be the effect or the level left
Summary of the method: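 Preliminary screen with FTO and 3meT substrate (0.1 mg/mL stock) in MES, FeSO4, αKG and L-ascorbate; inhibitor added from a 4 mM DMSO stock, with DMSO alone as control. Incubated 17 h at 16 °C, centrifuged, then analysed by C18 reverse-phase HPLC (water/methanol gradient). Demethylated fraction of substrate reported.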
Target sequence in this assay (Q9C0B1 whole entry, looked up, the tested form may be a part): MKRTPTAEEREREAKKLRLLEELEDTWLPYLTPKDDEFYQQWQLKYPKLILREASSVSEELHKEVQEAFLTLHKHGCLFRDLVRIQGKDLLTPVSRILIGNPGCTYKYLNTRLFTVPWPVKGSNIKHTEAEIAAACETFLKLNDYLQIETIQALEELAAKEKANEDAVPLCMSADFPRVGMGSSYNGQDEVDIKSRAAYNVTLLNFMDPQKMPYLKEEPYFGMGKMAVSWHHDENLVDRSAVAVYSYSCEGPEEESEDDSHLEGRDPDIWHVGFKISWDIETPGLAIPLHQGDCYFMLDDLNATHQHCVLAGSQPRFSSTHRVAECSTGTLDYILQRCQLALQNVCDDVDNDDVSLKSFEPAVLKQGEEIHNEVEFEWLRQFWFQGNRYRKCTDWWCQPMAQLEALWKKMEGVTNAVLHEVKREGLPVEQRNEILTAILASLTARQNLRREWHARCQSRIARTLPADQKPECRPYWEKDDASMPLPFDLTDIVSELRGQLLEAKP

[2] = target: T1, Alpha-ketoglutarate-dependent dioxygenase FTO; experiment: Binding affinity to FTO (unknown origin) (31 to 505 residues) expressed in Escherichia coli BL21 (DE3) by ITC method
Summary of the method: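 ITC at 25 °C. Cell contained 140 μM FTO (residues 31–505, His/Ni-resin and ion-exchange purified from E. coli BL21(DE3) after IPTG induction) in 25 mM HEPES pH 7.5, 100 mM NaCl, 10 mM β-mercaptoethanol, 10% DMSO. Titrant was the same buffer with 1.5 mM ligand, given as one 0.4 μL then 2.0 μL injections every 150 s at 750 rpm. Buffer-only dilution heats subtracted before fitting Kd.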
Target sequence in this assay (Q9C0B1 whole entry, the tested form may be a part): as the sequence (Q9C0B1 whole entry, looked up, the tested form may be a part) above

[3] = Cytotoxicity against mouse 3T3L1 cells assessed as effect on cell morphology at 1 to 20 uM incubated for 8 days; assay type: cell-based; settings: 3t3-l1, 192 h
Summary of the method: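 3T3-L1 preadipocytes were exposed to 1, 10 or 20 μM for 8 days. Cell health was judged from morphology.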

[4] = target: Alpha-ketoglutarate-dependent dioxygenase FTO (Mus musculus) (UniProt Q8BGW1); experiment: Inhibition of FTO in mouse 3T3L1 cells increase in […] m6A modified mRNA levels at 10 uM incubated for 48 hrs by dot blot method; assay type: cell-based; settings: 3T3-L1
Chain of Alpha-ketoglutarate-dependent dioxygenase FTO (Mus musculus) (Q8BGW1 whole entry): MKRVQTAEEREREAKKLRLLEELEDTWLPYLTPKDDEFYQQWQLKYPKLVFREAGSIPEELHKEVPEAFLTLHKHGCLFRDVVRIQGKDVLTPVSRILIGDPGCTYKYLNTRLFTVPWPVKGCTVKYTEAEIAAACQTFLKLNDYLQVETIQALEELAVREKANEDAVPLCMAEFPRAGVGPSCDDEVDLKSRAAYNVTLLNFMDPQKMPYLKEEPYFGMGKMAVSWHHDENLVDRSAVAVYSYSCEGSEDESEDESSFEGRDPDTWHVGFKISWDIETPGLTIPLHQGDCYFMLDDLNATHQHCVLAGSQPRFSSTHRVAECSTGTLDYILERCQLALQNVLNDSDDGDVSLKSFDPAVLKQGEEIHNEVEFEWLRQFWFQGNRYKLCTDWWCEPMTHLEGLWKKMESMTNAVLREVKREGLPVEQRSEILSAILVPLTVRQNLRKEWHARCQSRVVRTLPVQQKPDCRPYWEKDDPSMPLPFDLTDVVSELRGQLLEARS
Summary of the method: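 3T3-L1 preadipocytes stably transfected with empty pcDNA3.1, WT-FTO or R96Q-FTO were grown in high-glucose DMEM/10% FBS. Post-confluent cells were differentiated 48 h with insulin, dexamethasone and IBMX, then given 10 μM compound plus insulin for 48 h. mRNA m6A was quantified as relative integrated optical density; mean ± SEM, n = 4.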

[5] = tested on: Alpha-ketoglutarate-dependent dioxygenase FTO (Homo sapiens), Q9C0B1 [R96Q]; settings: 3T3-L1, 10 uM
Chain of Alpha-ketoglutarate-dependent dioxygenase FTO (Homo sapiens), Q9C0B1 [R96Q] (Q9C0B1 whole entry R96Q): as the sequence (Q9C0B1 whole entry, looked up, the tested form may be a part) above, with R96Q counted along it

[6] = target: T1, Alpha-ketoglutarate-dependent dioxygenase FTO; settings: BL21-DE3, 80 uM
Target sequence in this assay (Q9C0B1 whole entry, looked up, the tested form may be a part): as the sequence (Q9C0B1 whole entry, looked up, the tested form may be a part) above

[7] = target: T1, Alpha-ketoglutarate-dependent dioxygenase FTO; settings: 3T3-L1, 10 uM
Target sequence in this assay (Q9C0B1 whole entry, looked up, the tested form may be a part): as above

[8] = target: T1, Alpha-ketoglutarate-dependent dioxygenase FTO; experiment: biochemical
Target sequence in this assay (Q9C0B1 whole entry, the tested form may be a part): as the sequence (Q9C0B1 whole entry, looked up, the tested form may be a part) above

| Activity [1] | Structure (SMILES) | also measured |
| --- | --- | --- |
| 26.1% | O=C(Nc1cc(Cl)c(O)cc1O)C1(c2ccc([N+](=O)[O-])cc2[N+](=O)[O-])CCC1 | – |
| 25.8% | O=C(Nc1cc(Cl)c(O)cc1O)C1(c2cccc(O)c2)CCC1 | – |
| 18.4% | O=C(Nc1cc(Cl)c(O)cc1O)C1(c2ccc3ccccc3c2)CCC1 | – |
| 16.9% | O=C(Nc1cc(Cl)c(O)cc1O)C1(c2cccc(Cl)c2)CCC1 | – |
| 39% | O=C(Nc1cc(Cl)c(O)cc1O)C1(c2cccc3ccccc23)CCC1 | – |
| 17.3% | O=C(Nc1cc(Cl)c(O)cc1O)C1(c2cccc(Oc3ccccc3)c2)CCC1 | – |

Further lines, the compound ahead of its results:

| Structure (SMILES) | Activity [1] | also measured |
| --- | --- | --- |
| CCCCc1cccc(C2(C(=O)Nc3cc(Cl)c(O)cc3O)CCC2)c1 | 18.2% | – |
| O=C(Nc1cc(Cl)c(O)cc1O)C1(c2ccc(O)cc2)CCC1 | 17.8% | – |
| O=C(Nc1cc(Cl)c(O)cc1O)C1(c2cccc(C(F)(F)F)c2)CCC1 | 29.8% | – |
| O=C(Nc1cc(Cl)c(O)cc1O)C1(c2ccccc2Cl)CCC1 | 16.9% | – |
| O=C(Nc1cc(Cl)c(O)cc1O)C1(c2c(F)cccc2F)CCC1 | 15.2% | – |
| CCCCc1ccc(C2(C(=O)Nc3cc(Cl)c(O)cc3O)CCC2)cc1 | 22.2% | – |
| O=C(Nc1cc(Cl)c(O)cc1O)C1(c2ccc(Cl)cc2)CCC1 | 29.2% | – |
| O=C(Nc1cc(Cl)c(O)cc1O)C1(c2ccccc2)CCC1 | 14.4% | Kd [2]: 13 µM; Activity [3]: Non-toxic; inhibition [4]: Active; inhibition [5]: Active; inhibition [6]: Dose-dependent effect; inhibition [7]: Active; IC50 [8]: 4.95 µM |
| O=C(Nc1cc(Cl)c(O)cc1O)C1(c2cc(C(F)(F)F)cc(C(F)(F)F)c2)CCC1 | 61.9% | – |
| O=C(Nc1cc(Cl)c(O)cc1O)C1(c2c(Cl)cccc2Cl)CCC1 | 15.4% | – |
| O=C(Nc1cc(Cl)c(O)cc1O)C1(c2ccc(Br)cc2)CCC1 | 31.3% | – |
| O=C(Nc1cc(Cl)c(O)cc1O)C1(c2ccc([N+](=O)[O-])cc2)CCC1 | 46.9% | – |
| O=C(Nc1cc(Cl)c(O)cc1O)C1(c2cccc(Br)c2)CCC1 | 18.7% | – |
| O=C(Nc1cc(Cl)c(O)cc1O)C1(c2ccccc2Br)CCC1 | 21.6% | – |
